Paper PMC3609577 (Diabetes, 2013)

How the values were obtained:
[1] = test system: A549 cells; experiment: Intracellular NAD+ levels in A549 cells; type: cell-based, human; conditions: for Intracellular NAD+ levels over time in cells incubated in PBS: A549 cells in PBS, quercetin 50 μmol/L, apigenin 25 μmol/L; for Intracellular NAD+ levels, dose response: A549 cells, 6 h incubation
[2] = target: T1, CD38 (Mus musculus, UniProt P56528); experiment: Liver CD38 activity, NAD+ and protein readouts in high-fat diet obese mice; type: in vivo; conditions: 100 mg/kg i.p. daily for 1 week vs vehicle
T1 sequence (P56528 1-304): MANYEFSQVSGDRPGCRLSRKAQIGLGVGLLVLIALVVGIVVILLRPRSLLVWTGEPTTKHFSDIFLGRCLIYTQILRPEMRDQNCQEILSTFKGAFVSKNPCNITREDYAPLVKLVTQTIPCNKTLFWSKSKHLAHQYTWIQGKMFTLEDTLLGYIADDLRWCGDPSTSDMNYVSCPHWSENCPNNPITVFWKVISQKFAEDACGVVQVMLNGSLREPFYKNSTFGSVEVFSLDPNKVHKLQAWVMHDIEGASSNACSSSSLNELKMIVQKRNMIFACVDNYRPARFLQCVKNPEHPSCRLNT
Outline: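 Twelve 20-week-old C57BL/6 mice were fed a high-fat diet (60% of calories from fat) ad libitum for 4 weeks, then randomised into two groups. Groups received the test compound at 100 mg/kg i.p. or DMSO vehicle once daily for 7 days while staying on the diet. Hepatic NAD+ was measured by enzymatic cycling. Liver lysates were immunoblotted with anti-acetyl-lysine and quantified as intensity-profile area; n = 3 per group.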

[3] = test system: atherosclerosis in mice; conditions: cited from earlier work
[4] = test system: HepG2 cells; experiment: Protein acetylation in HepG2 cells; type: cell-based, human
[5] = target: T2, endogenous CD38 (A549 cells) (Homo sapiens, UniProt P28907); experiment: Endogenous CD38 NAD+ase activity in protein lysates from A549 cells; type: biochemical
T2 sequence (P28907 1-300): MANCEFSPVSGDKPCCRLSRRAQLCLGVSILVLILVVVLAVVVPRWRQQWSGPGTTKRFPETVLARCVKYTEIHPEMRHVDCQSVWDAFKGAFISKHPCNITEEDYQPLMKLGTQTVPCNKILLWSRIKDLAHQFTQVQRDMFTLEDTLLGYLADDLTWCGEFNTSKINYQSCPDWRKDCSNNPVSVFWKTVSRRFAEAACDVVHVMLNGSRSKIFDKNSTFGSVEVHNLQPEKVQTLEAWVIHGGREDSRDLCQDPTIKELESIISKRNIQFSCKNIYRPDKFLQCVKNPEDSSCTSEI

[6] = test system: C57BL/6 mice on a high-fat diet; experiment: Glucose homeostasis and liver lipid metabolism in high-fat diet obese mice; type: in vivo, mouse
[7] = test system: HepG2 cells; experiment: Lipid accumulation in HepG2 cells; type: cell-based, human; conditions: 0.5 mmol/L oleate/palmitate (2:1) plus 25 μmol/L apigenin
[8] = test system: AMPK; conditions: cited from earlier work
[9] = target: T3, recombinant human CD38 (Homo sapiens, UniProt P28907); experiment: In vitro CD38 ADP-ribosyl-cyclase activity; type: biochemical
T3 sequence (P28907 43-300 limits assumed): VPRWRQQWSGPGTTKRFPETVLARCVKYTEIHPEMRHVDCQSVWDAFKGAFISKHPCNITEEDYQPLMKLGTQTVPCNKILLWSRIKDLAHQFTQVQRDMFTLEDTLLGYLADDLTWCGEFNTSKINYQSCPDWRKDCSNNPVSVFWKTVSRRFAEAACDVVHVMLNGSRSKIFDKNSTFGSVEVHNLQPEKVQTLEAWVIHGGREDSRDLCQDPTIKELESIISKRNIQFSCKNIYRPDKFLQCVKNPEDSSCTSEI

[10] = test system: wild-type and CD38 knockout MEFs; experiment: Intracellular NAD+ levels in wild-type and CD38 knockout MEFs; type: cell-based, mouse; conditions: quercetin 50 μmol/L, 6 h; for Intracellular NAD+ levels in CD38 knockout MEFs: apigenin 25 μmol/L
[11] = test system: CD38; conditions: ref Kellenberger et al. 19; cited from earlier work
[12] = target: T3, recombinant human CD38; experiment: In vitro CD38 NAD+ase activity; type: biochemical
[13] = test system: SIRT1; conditions: cited from earlier work

For `O=c1cc(-c2ccc(O)cc2)oc2cc(O)cc(O)c12` [apigenin, 5,7-dihydroxy-2-(4-hydroxyphenyl)-4H-1-benzopyran-4-one], the “Intracellular NAD+ levels over time in cells incubated in PBS” value [1] was “protected against NAD^+ depletion”, the “Intracellular NAD+ levels, dose response” value [1] was “increased NAD^+ levels in cells in a dose-dependent manner” and the “CD38 activity in the liver” value [2] was “decreased CD38 activity in the liver”. For the same compound, the “Global acetylation of proteins in liver (acetyl-lysine antibody)” value [2] was “statistically significant decrease in global acetylation of proteins”, the “Hepatic NAD+ levels” value [2] was “increase in hepatic NAD^+ levels” and the “Liver expression of CD38, SIRT1, Nampt (immunoblot)” value [2] was “no significant differences in the expression of CD38, SIRT1, or Nampt”. The “Liver phosphorylation (Thr172) and total levels of AMPK (immunoblot)” value [2] was “did not see any changes in phosphorylation or total levels of AMPK”, the Atherosclerosis in mice [3] was “ameliorate atherosclerosis in mice” and the Total protein acetylation ([4]; apigenin 25 μmol/L, 6 h) was “decreases total protein acetylation”. For the same compound, the “Acetylation of p53 (K382) and RelA/p65 (K310)” value ([4]; apigenin 25 M (so in the source), 4 hours, MG132 10 µM) was “decreased acetylation of p53 at K382 and also of RelA/p65 at K310”, the IC50 [5] was 14.8 ± 2.2 µM and the “Total triglyceride content in the liver” value ([6]; 100 mg/kg i.p. daily for 1 week vs control) was “lower triglyceride levels in the liver”. For the same compound, the “Liver mRNA expression of lipid oxidation markers (RT-PCR)” value ([6]; 100 mg/kg i.p. daily for 1 week vs vehicle) was “increased expression of the enzymes MCAD and LCAD in the liver”, the “Glucose homeostasis (glucose tolerance test, AUC)” value ([6]; 100 mg/kg i.p. daily for 1 week, 1.5 g/kg i.p. dextrose) was “improve glucose homeostasis” and the “Food intake and body weight during treatment” value ([6]; 100 mg/kg i.p. daily for 7 days vs vehicle) was “no difference in these parameters between groups”. For the same compound, the “Fasting blood glucose levels” value ([6]; 100 mg/kg i.p. daily, 24 h fasting, day 7) was “significantly lower”, the “Blood glucose levels, ad libitum feeding” value ([6]; 100 mg/kg i.p. daily, after 4 days of treatment vs control) was “significantly lower blood glucose levels” and the “Lipid accumulation (total triglycerides) in cells” value [7] was “decreases lipid accumulation in cells”. The AMPK activation [8] was “very poor AMPK activator”, the IC50 [9] was 12.8 ± 1.6 µM and the “Intracellular NAD+ levels in CD38 knockout MEFs” value [10] was “had no effect on NAD^+ levels”.
In the case of `O=c1c(O)c(-c2ccc(O)c(O)c2)oc2cc(O)cc(O)c12` [quercetin, 2-(3,4-dihydroxyphenyl)-3,5,7-trihydroxy-4H-chromen-4-one], the “Intracellular NAD+ levels over time in cells incubated in PBS” value [1] is given as “NAD^+ levels were stable over time”, the “Intracellular NAD+ levels, dose response” value [1] is given as “promotes an increase in intracellular NAD^+ in a dose-dependent manner” and the Atherosclerosis in mice [3] is given as “ameliorate atherosclerosis in mice”. The IC50 [5] was 16.4 ± 1.8 µM, the “CD38 inhibition in vitro” value [11] was “inhibit CD38 in vitro” and the IC50 [12] was 13.8 ± 2.1 µM. The “SIRT1 activation in vitro” value [13] was “activate SIRT1 in vitro”, the “Intracellular NAD+ levels in CD38 knockout MEFs” value [10] was “does not further increase NAD^+ levels in CD38 knockout MEFs” and the “Intracellular NAD+ levels in wild-type MEFs” value ([10]; wild-type MEFs) was “promotes an increase in NAD^+ in the wild-type MEFs”.
